According to ChEMBL document CHEMBL1139238, “Preparation of two sets of 5,6,7-trioxygenated dihydroflavonol derivatives as free radical scavengers and neuronal cell protectors to oxidative damage” (Bioorg Med Chem, 2009):
pEC50, pIC50: −log10 of the molar value. Activity calls are given as the source filed them. No cut-off for these calls is given here.

Assays:
[1] = system: PC-12; experiment: Cytoprotective activity against H2O2-induced cell death in rat PC12 cells assessed as increase in cell viability at 16 ug/ml preincubated 2 hrs before H2O2 challenge measured after 4 hrs by MTT assay relative to control; type: functional
How it was run: (§1)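 PC12 cells from Shanghai Institute of Cell Biology, grown at 37 °C in 5% CO2 in high-glucose DMEM with 10% heat-inactivated calf serum and penicillin/streptomycin. Cells seeded at 6×10^3/well and used 36 h later. Compound in DMSO diluted in medium, 2 h pretreatment, then 500 µM H2O2 (final) for 4 h. MTT (5 mg/mL) for 3 h, formazan dissolved in DMSO, read at 570 nm. Gain is %OD(drug)/OD(normal) minus %OD(DMSO)/OD(normal).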

[2] = system: PC-12; experiment: Cytoprotective activity against H2O2-induced cell death in rat PC12 cells assessed as increase in cell viability at 32 ug/ml preincubated 2 hrs before H2O2 challenge measured after 4 hrs by MTT assay relative to control; type: functional; how it was run: as §1
[3] = system: PC-12; experiment: Cytoprotective activity against H2O2-induced cell death in rat PC12 cells assessed as increase in cell viability at 8 ug/ml preincubated 2 hrs before H2O2 challenge measured after 4 hrs by MTT assay relative to control; type: functional; how it was run: as §1
[4] = system: Liver; experiment: tissue or blood; conditions: Rattus norvegicus, 1 h
[5] = molecular target: Xanthine dehydrogenase/oxidase (Rattus norvegicus) (UniProt P22985); experiment: Inhibition of xanthine oxidase assessed as formation of formazan after 2 hrs by spectrophotometry; design: concentration or dose not given beside the values
Sequence of Xanthine dehydrogenase/oxidase (Rattus norvegicus) (P22985 whole entry, looked up): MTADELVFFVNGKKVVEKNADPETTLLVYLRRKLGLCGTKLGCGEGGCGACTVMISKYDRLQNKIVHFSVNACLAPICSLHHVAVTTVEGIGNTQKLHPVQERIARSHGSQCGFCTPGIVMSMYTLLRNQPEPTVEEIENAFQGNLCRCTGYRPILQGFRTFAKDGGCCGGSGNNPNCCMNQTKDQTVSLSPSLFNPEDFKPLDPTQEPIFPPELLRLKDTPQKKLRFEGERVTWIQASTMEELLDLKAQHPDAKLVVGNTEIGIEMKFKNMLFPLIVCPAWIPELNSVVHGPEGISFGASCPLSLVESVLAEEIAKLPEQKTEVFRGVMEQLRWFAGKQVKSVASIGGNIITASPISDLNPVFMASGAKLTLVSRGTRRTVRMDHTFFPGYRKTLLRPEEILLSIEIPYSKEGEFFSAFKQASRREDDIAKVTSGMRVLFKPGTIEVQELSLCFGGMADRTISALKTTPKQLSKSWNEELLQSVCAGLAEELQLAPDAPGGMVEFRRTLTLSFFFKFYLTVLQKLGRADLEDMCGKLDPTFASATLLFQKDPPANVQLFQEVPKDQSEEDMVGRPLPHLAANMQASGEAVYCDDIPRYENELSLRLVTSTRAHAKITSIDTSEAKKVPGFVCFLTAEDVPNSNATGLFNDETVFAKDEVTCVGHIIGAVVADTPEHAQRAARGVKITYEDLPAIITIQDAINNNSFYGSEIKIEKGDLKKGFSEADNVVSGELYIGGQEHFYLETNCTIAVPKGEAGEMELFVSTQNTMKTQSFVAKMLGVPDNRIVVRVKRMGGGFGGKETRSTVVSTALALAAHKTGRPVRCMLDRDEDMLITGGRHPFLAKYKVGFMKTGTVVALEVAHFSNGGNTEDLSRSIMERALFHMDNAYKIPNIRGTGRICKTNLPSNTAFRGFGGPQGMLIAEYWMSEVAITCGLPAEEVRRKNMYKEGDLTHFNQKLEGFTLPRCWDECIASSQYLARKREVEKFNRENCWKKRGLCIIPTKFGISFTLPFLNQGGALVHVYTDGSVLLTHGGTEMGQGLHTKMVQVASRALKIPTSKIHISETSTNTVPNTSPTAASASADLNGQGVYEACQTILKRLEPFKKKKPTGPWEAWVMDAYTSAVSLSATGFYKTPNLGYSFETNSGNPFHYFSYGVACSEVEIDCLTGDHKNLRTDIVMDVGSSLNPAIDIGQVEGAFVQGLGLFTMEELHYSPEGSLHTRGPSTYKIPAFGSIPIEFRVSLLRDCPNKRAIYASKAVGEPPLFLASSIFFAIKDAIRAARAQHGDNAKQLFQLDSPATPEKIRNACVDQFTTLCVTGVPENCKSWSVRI

[6] = Antioxidant activity assessed as superoxide radical scavenging activity by spectrophotometry; type: functional
How it was run: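 Superoxide generated by NADH (78 μM), nitroblue tetrazolium (50 μM) and phenazine methosulfate (5 μM) in 16 mM Tris–HCl, pH 8.0, with compounds at various concentrations. Read at 560 nm after 5 min at room temperature. Blanks lack phenazine methosulfate; quercetin and vitamin C are references.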

[7] = system: Radical scavenging activity; experiment: Antioxidant activity assessed as DPPH free radical scavenging activity by spectrophotometry; type: functional
How it was run: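 DPPH (0.4 mg/mL) in methanol mixed with compounds (DMSO solutions) at various concentrations. Incubated 30 min at 37 °C, absorbance read at 517 nm. Methanolic DPPH alone serves as control; quercetin and vitamin C are the reference scavengers.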

[8] = molecular target: Xanthine dehydrogenase/oxidase (Rattus norvegicus) (UniProt P22985); experiment: Inhibition of xanthine oxidase assessed as formation of formazan at 16 ug/ml after 2 hrs by spectrophotometry
[9] = system: Liver; experiment: Antioxidant activity against FeSO4-induced lipid peroxidation in rat liver homogenate assessed as inhibition of malondialdehyde release at 6 to 100 uM after 1 hr by thiobarbituric acid assay relative quercetin; type: functional, tissue-based
How it was run: (§2)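 Rat (Sprague-Dawley) liver homogenate in ice-cold PBS; peroxidation driven by FeSO4 (4 μM) plus vitamin C (50 μM). Compounds at 0.1–100 μM, 37 °C for 1 h in capped tubes. Then 20% TCA for 30 min at room temperature, followed by 0.1 M HCl and 1% TBA at 99 °C for 1 h. After centrifugation, MDA read at 532 nm. Quercetin is the standard; n = 3, means ± SD.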

[10] = system: Liver; experiment: Antioxidant activity against FeSO4-induced lipid peroxidation in rat liver homogenate assessed as inhibition of malondialdehyde release at < 5 uM after 1 hr by thiobarbituric acid assay relative quercetin; type: functional, tissue-based; how it was run: as §2
[11] = system: PC-12; experiment: Cytoprotective activity against H2O2-induced cell death in rat PC12 cells assessed as increase in cell viability preincubated 2 hrs before H2O2 challenge measured after 4 hrs by MTT assay; type: functional, cell-based

| SMILES | Activity [1] | Activity [2] | Activity [3] | pIC50 [4] | Activity [5] | pEC50 [6] | pEC50 [7] | pIC50 [8] | Activity [9] | Activity [10] | pEC50 [11] |
| --- | --- | --- | --- | --- | --- | --- | --- | --- | --- | --- | --- |
| COc1cc([C@@H]2Oc3cc(OC)c(OC)c(OC)c3C(=O)[C@@H]2O)cc(OC)c1OC (racemic) | 9.2% | 15.1% | 2.1% | 4.71 | 28.9% | – | – | – | – | – | – |
| COc1cc([C@@H]2Oc3cc(OC)c(OC)c(OC)c3C(=O)[C@@H]2O)cc(OC)c1O (racemic) | – | – | – | 4.98 | – | 4.26 | 4.27 | – | – | – | – |
| COc1ccc([C@@H]2Oc3cc(OC)c(OC)c(OC)c3C(=O)[C@@H]2O)cc1 (racemic) | 3.4% | 2.1% | 0.6% | – | 24.9% | – | – | – | – | – | – |
| COc1cc2c(c(OC)c1OC)C(=O)[C@H](O)[C@H](c1ccc3c(c1)OCO3)O2 (racemic) | 5.4% | 4.5% | 1.4% | – | 0.8% | 4.10 | – | – | – | – | – |
| COc1cc2c(c(OC)c1OC)C(=O)[C@H](O)[C@@H](c1ccc(O)cc1)O2 (racemic) | 5.1% | 17.1% | -1.4% | – | 0.2% | – | – | – | – | – | – |
| COc1ccc([C@@H]2Oc3cc(OC)c(O)c(OC)c3C(=O)[C@@H]2O)cc1OC (racemic) | 19.8% | 22% | 2.9% | – | 74.3% | 4.30 | 4.44 | 4.80 | – | – | – |
| COc1cc([C@H]2Oc3cc(OC)c(OC)c(OC)c3C(=O)[C@@H]2O)ccc1O (racemic) | – | – | – | 5.26 | – | 4.01 | 4.56 | – | Active | inactive | – |
| COc1ccc([C@@H]2Oc3cc(OC)c(OC)c(OC)c3C(=O)[C@@H]2O)cc1OC (racemic) | 1.9% | 2.4% | -2.5% | 4.54 | 46.6% | – | – | – | – | – | – |
| O=c1c(O)c(-c2ccc(O)c(O)c2)oc2cc(O)cc(O)c12 [QUERCETIN] | 42.6% | 61.7% | 28.9% | 5.22 | – | 4.39 | 5.26 | – | – | – | 4.17 |
| COc1cc2c(c(OC)c1O)C(=O)[C@H](O)[C@H](c1ccc3c(c1)OCO3)O2 (racemic) | 0.3% | 0.5% | 0.1% | 5.19 | 12.5% | 4.03 | 4.74 | – | – | – | – |
| O=C1O[C@H]([C@@H](O)CO)C(O)=C1O [ASCORBIC ACID] | – | – | – | – | – | 3.59 | 3.81 | – | – | – | – |
| COc1cc2c(c(OC)c1OC)C(=O)[C@H](O)[C@@H](c1ccc(O)c(O)c1)O2 (racemic) | 56.1% | 74.5% | 40.5% | 4.98 | 58.9% | 4.00 | 5.14 | 4.01 | – | – | 4.48 |
| COc1cc2c(c(OC)c1OC)C(=O)[C@H](O)[C@H](c1ccccc1O)O2 (racemic) | – | – | – | 4.57 | – | 3.78 | 4.08 | – | – | – | – |
| COc1ccc([C@H]2Oc3cc(OC)c(OC)c(OC)c3C(=O)[C@@H]2O)cc1O (racemic) | – | – | – | – | – | 3.95 | 3.91 | – | – | – | – |
| COc1cc2c(c(OC)c1O)C(=O)[C@H](O)[C@@H](c1ccc(O)cc1)O2 (racemic) | 13.4% | 19.1% | -3.8% | – | 19.8% | – | 4.45 | – | – | – | – |
| COc1ccc([C@H]2Oc3cc(OC)c(O)c(OC)c3C(=O)[C@@H]2O)cc1 (racemic) | 37.2% | 53.6% | 19.5% | 4.92 | 21.1% | – | 4.02 | – | – | – | 4.08 |
| COc1cc([C@@H]2Oc3cc(OC)c(O)c(OC)c3C(=O)[C@@H]2O)ccc1O (racemic) | 0.5% | 1.6% | -0.2% | 5.72 | 15.4% | 4.01 | 4.37 | – | – | – | – |
